Laboratory results taken from ChEMBL document CHEMBL1138657 (2004).
Converted amounts (≈) assume the structure as drawn.

Columns and labels:
Candida parapsilosis [1] = experiment: Minimum inhibitory concentration to inhibit Candida parapsilosis ATCC 22019; type: functional, Fungi; details: Lodderomyces parapsilosis
How it was run: (§1)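 Broth microdilution per NCCLS document against 20 C. albicans strains. […] MIC is reported in µg/mL as the arithmetic mean ± SD. MIC50 and MIC90 are the MICs at which 50% and 90% of isolates are inhibited. C. parapsilosis ATCC22019 was run as the QC strain.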

Candida albicans [2] = experiment: Minimum inhibitory concentration to inhibit 90% of the isolates; type: functional, Fungi; how it was run: as §1
K562 = experiment: Cytotoxicity to reduce chronic myeloid leukemia K 562 cells; type: functional; details: Homo sapiens
How it was run: (§2)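 CC50 is the concentration in µM that reduces viability of human histiocytic lymphoma U937 or chronic myeloid leukemia K562 cells by 50%.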

Candida albicans [3] = experiment: Antifungal activity to cause 99% reduction of surviving cells in 50% isolates; type: functional, Fungi
Candida albicans [4] = experiment: Minimum inhibitory concentration to inhibit 50% of the isolates; type: functional, Fungi; how it was run: as §1
Candida albicans [5] = experiment: Antifungal activity to cause 99% reduction of surviving cells range is equal to 2-32; type: functional, Fungi
Candida albicans [6] = experiment: Antifungal activity to cause 99% reduction of surviving cells in 90% isolates; type: functional, Fungi
Candida albicans [7] = experiment: Minimum inhibitory concentration to inhibit Candida albicans strain range is equal to 1-8; type: functional, Fungi; how it was run: as §1
Candida parapsilosis [8] = experiment: Antifungal activity to inhibit Candida parapsilosis ATCC 22019; type: functional, Fungi; details: Lodderomyces parapsilosis
U-937 = experiment: Cytotoxicity to reduce human histolytic lymphoma U937 cells; type: functional; how it was run: as §2
Candida albicans [9] = experiment: Antifungal activity to cause 99% reduction of surviving cells range is equal to 4-16; type: functional, Fungi
Candida albicans [10] = experiment: Minimum inhibitory concentration to inhibit Candida albicans strain range is equal to 16-128; type: functional, Fungi; how it was run: as §1
Candida albicans [11] = experiment: Antifungal activity to cause 99% reduction of surviving cells range is equal to 32-128; type: functional, Fungi
Candida albicans [12] = experiment: Minimum inhibitory concentration to inhibit Candida Albicans strain range is equal to 4-64; type: functional, Fungi; how it was run: as §1
Candida albicans [13] = experiment: Minimum inhibitory concentration to inhibit 50% of the isolates
Candida albicans [14] = experiment: Antifungal activity to cause 99% reduction of surviving cells range is equal to 1-8; type: functional, Fungi
Candida albicans [15] = experiment: Minimum inhibitory concentration to inhibit Candida albicans strain range is equal to 0.5-4; type: functional, Fungi; how it was run: as §1
Candida albicans [16] = experiment: Antifungal activity to cause 99% reduction of surviving cells range is equal to 2-16; type: functional, Fungi
Candida albicans [17] = experiment: Minimum inhibitory concentration to inhibit Candida albicans strain range is equal to 1-4; type: functional, Fungi; how it was run: as §1
Candida albicans [18] = experiment: Antifungal activity to cause 99% reduction of surviving cells range is equal to 8-16; type: functional, Fungi
Candida albicans [19] = experiment: Minimum inhibitory concentration to inhibit Candida albicans strain range is equal to 8-64; type: functional, Fungi; how it was run: as §1
Candida albicans [20] = experiment: Antifungal activity to cause 99% reduction of surviving cells range is equal to 16-128; type: functional, Fungi
Candida albicans [21] = experiment: Antifungal activity to cause 99% reduction of surviving cells range is equal to 8-32; type: functional, Fungi
Candida albicans [22] = experiment: Minimum inhibitory concentration to inhibit Candida albicans strain range is equal to 2-8; type: functional, Fungi; how it was run: as §1
Candida albicans [23] = experiment: Antifungal activity to cause 99% reduction of surviving cells; type: functional, Fungi
Candida albicans [24] = experiment: Minimum inhibitory concentration to inhibit Candida albicans strain range is equal to 0.125-64; type: functional, Fungi
Candida albicans [25] = experiment: Antifungal activity to cause 99% reduction of surviving cells range is equal to 64-128; type: functional, Fungi
Candida albicans [26] = experiment: Minimum inhibitory concentration to inhibit Candida albicans strain range is equal to 32-128; type: functional, Fungi
Candida albicans [27] = experiment: Minimum inhibitory concentration to inhibit Candida albicans strain range is equal to 2-16; type: functional, Fungi
Candida albicans [28] = experiment: Antifungal activity to cause 99% reduction of surviving cells range is equal to 4-32; type: functional, Fungi

Row | Compound | MIC (Candida parapsilosis [1]) [µg/mL] | MIC90 (Candida albicans [2]) [µg/mL] | CC50 (K562) [µM] | MFC50 (Candida albicans [3]) [µg/mL] | MIC50 (Candida albicans [4]) [µg/mL] | MFC90 (Candida albicans [6]) [µg/mL] | MFC (Candida parapsilosis [8]) [µg/mL] | CC50 (U-937) [µM] | also measured
1 | Clc1ccc(OC(CCn2ccnc2)c2ccccc2)cc1 (stereo unspecified) | 4 (≈ 12.8 µM) | 4 (≈ 12.8 µM) | 221 | 4 (≈ 12.8 µM) | 2 (≈ 6.39 µM) | 16 (≈ 51.2 µM) | 32 (≈ 102 µM) | 84.9 | MFC (Candida albicans [5]): < 32 µg/mL; MIC (Candida albicans [7]): < 8 µg/mL
2 | Clc1ccc(OC(CCn2ccnc2)c2ccccc2)c(Cl)c1 (stereo unspecified) | 2 (≈ 5.76 µM) | 8 (≈ 23 µM) | 96.7 | 8 (≈ 23 µM) | 4 (≈ 11.5 µM) | 8 (≈ 23 µM) | 8 (≈ 23 µM) | 56.5 | MFC (Candida albicans [9]): < 16 µg/mL; MIC (Candida albicans [7]): < 8 µg/mL
3 | FC(F)(F)c1ccc(OC(CCn2ccnc2)c2ccccc2)cc1 (stereo unspecified) | 4 (≈ 11.5 µM) | 128 (≈ 370 µM) | 71 | 64 (≈ 185 µM) | 64 (≈ 185 µM) | 128 (≈ 370 µM) | 16 (≈ 46.2 µM) | 86 | MIC (Candida albicans [10]): < 128 µg/mL; MFC (Candida albicans [11]): < 128 µg/mL
4 | Fc1ccc(OC(CCn2ccnc2)c2ccccc2)c(F)c1 (stereo unspecified) | 8 (≈ 25.5 µM) | 64 (≈ 204 µM) | 298 | 64 (≈ 204 µM) |  | 128 (≈ 407 µM) | 32 (≈ 102 µM) | 219 | MFC (Candida albicans [11]): < 128 µg/mL; MIC (Candida albicans [12]): < 64 µg/mL; MIC50 (Candida albicans [13]): 32 µg/mL (≈ 102 µM)
5 | Clc1ccc(C(CCn2ccnc2)Oc2ccc(Cl)cc2Cl)cc1 (stereo unspecified) | 0.5 (≈ 1.31 µM) | 4 (≈ 10.5 µM) | 54 | 4 (≈ 10.5 µM) | 2 (≈ 5.24 µM) | 4 (≈ 10.5 µM) | 8 (≈ 21 µM) | 61 | MFC (Candida albicans [14]): < 8 µg/mL; MIC (Candida albicans [15]): < 4 µg/mL
6 | Fc1ccc(C(CCn2ccnc2)Oc2ccc(Cl)cc2Cl)cc1 (stereo unspecified) | 0.5 (≈ 1.37 µM) | 4 (≈ 11 µM) | 33.5 | 8 (≈ 21.9 µM) | 2 (≈ 5.48 µM) | 8 (≈ 21.9 µM) | 4 (≈ 11 µM) | 43.3 | MFC (Candida albicans [16]): < 16 µg/mL; MIC (Candida albicans [15]): < 4 µg/mL
7 | Cc1ccc(C(CCn2ccnc2)Oc2ccc(Cl)cc2Cl)cc1 (stereo unspecified) | 1 (≈ 2.77 µM) | 8 (≈ 22.1 µM) | 31.4 | 4 (≈ 11.1 µM) | 2 (≈ 5.54 µM) | 16 (≈ 44.3 µM) | 4 (≈ 11.1 µM) | 40 | MFC (Candida albicans [16]): < 16 µg/mL; MIC (Candida albicans [17]): < 4 µg/mL
8 | Cc1ccc(OC(CCn2ccnc2)c2ccccc2)cc1 (stereo unspecified) | 2 (≈ 6.84 µM) | 16 (≈ 54.7 µM) | 95.9 | 16 (≈ 54.7 µM) | 8 (≈ 27.4 µM) | 16 (≈ 54.7 µM) | 16 (≈ 54.7 µM) | 141 | MIC (Candida albicans [10]): 16 µg/mL (≈ 54.7 µM); MFC (Candida albicans [18]): < 16 µg/mL
9 | O=[N+]([O-])c1ccc(OC(CCn2ccnc2)c2ccccc2)cc1 (stereo unspecified) |  | 32 (≈ 99 µM) | 102 | 32 (≈ 99 µM) | 32 (≈ 99 µM) | >128 | 32 (≈ 99 µM) | 97.2 | MIC (Candida albicans [19]): < 64 µg/mL; MFC (Candida albicans [20]): < 128 µg/mL; MIC (Candida parapsilosis [8]): 4 µg/mL (≈ 12.4 µM)
10 | Clc1ccc(COC(Cn2ccnc2)c2ccc(Cl)cc2Cl)cc1 (stereo unspecified) [ECONAZOLE] | 2 (≈ 5.24 µM) | 8 (≈ 21 µM) | 54.7 | 16 (≈ 41.9 µM) | 4 (≈ 10.5 µM) | 32 (≈ 83.8 µM) | 2 (≈ 5.24 µM) | 60 | MFC (Candida albicans [21]): < 32 µg/mL; MIC (Candida albicans [22]): < 8 µg/mL
11 | OC(Cn1cncn1)(Cn1cncn1)c1ccc(F)cc1F [FLUCONAZOLE] | 0.5 (≈ 1.63 µM) | 64 (≈ 209 µM) | 385 |  | 2 (≈ 6.53 µM) |  | 8 (≈ 26.1 µM) | 316 | MFC (Candida albicans [23]): > 64 µg/mL; MIC (Candida albicans [24]): < 64 µg/mL
12 | CNCCC(Oc1ccc(C(F)(F)F)cc1)c1ccccc1 (stereo unspecified) [FLUOXETINE] | 8 (≈ 25.9 µM) | 128 (≈ 414 µM) | 25 |  | 64 (≈ 207 µM) |  | 64 (≈ 207 µM) | 33.3 | MFC (Candida albicans [25]): < 128 µg/mL; MIC (Candida albicans [26]): < 128 µg/mL
13 | CC(=O)N1CCN(c2ccc(OC[C@H]3CO[C@](Cn4ccnc4)(c4ccc(Cl)cc4Cl)O3)cc2)CC1 [KETOCONAZOLE] | 0.06 (≈ 0.113 µM) | 8 (≈ 15.1 µM) | 61.7 | 16 (≈ 30.1 µM) | 4 (≈ 7.53 µM) | 32 (≈ 60.2 µM) | 0.5 (≈ 0.941 µM) | 70 | MFC (Candida albicans [21]): < 32 µg/mL; MIC (Candida albicans [27]): < 16 µg/mL
14 | Clc1ccc(COC(Cn2ccnc2)c2ccc(Cl)cc2Cl)c(Cl)c1 (stereo unspecified) [MICONAZOLE] | 1 (≈ 2.4 µM) | 4 (≈ 9.61 µM) | 39.3 | 8 (≈ 19.2 µM) | 4 (≈ 9.61 µM) | 16 (≈ 38.4 µM) | 0.5 (≈ 1.2 µM) | 40 | MFC (Candida albicans [28]): < 32 µg/mL; MIC (Candida albicans [7]): < 8 µg/mL
